Broadly, the inhibition is the relative decrease from the control value, in per cent. As usually defined, the half-life is the time needed for the level to fall by half in the phase considered. For orientation: logP means a log measure of how a compound divides between an organic and an aqueous phase.

Data on two compounds can be found in ChEMBL document CHEMBL3758104, “Reinvestigating Old Pharmacophores: Are 4-Aminoquinolines and Tetraoxanes Potential Two-Stage Antimalarials?” (J Med Chem, 2016).

Data set [1] concerns Plasmodium berghei. In words: Antimalarial activity against sporozoite stage of Plasmodium berghei infected in human Huh7 cells assessed as inhibition of parasite infection at 0.125 uM pre-incubated for 24 hrs followed by parasite infection measured after 48 hrs by bioluminescence assay. In kind it is functional. The following applies: Huh-7.
Data set [2] deals with Hepatocyte. In words: Drug metabolism in human hepatocytes assessed as monohydroxylated metabolite formation at 1 uM after 60 mins by LC-MS/MS analysis. The format is ADME, cell-based. The following applies: 1 h. Summed up: (§1)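 Hepatocyte incubation of 1 μM compound at 37 °C, in duplicate. Supernatants analysed by LC-MS/MS, with SRM monitoring of phase I and II metabolites (oxidation, demethylation, dehydrogenation, glucuronidation, oxidation + glucuronidation).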

A short description of data set [3]: Half life in human liver microsomes at 1 uM by LC-MS/MS analysis. In kind it is ADME. Background: Liver microsomes are a subcellular fraction often used to study metabolism.
Data set [4] concerns Plasmodium berghei. The data set is described as follows: Antimalarial activity against Plasmodium berghei ANKA infected in C57Bl6 mouse at 160 mg/kg/day, po measured on day 3 to 5 by Thompson test. The format is functional.
A short description of data set [5]: Intrinsic clearance in mouse hepatocytes assessed per 10^6 cells at 1 uM by LC-MS/MS analysis. The following applies: read-out: CLH. The format is ADME, cell-based, Hepatocyte. The method in brief:
(§2)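 Cryopreserved human or mouse hepatocytes equilibrated for 30 min at 37 °C, then given 1 μM final compound in duplicate at 37 °C. Samples quenched at set times in ice-cold methanol with internal standards. Parent depletion by LC-MS/MS (MRM) as % of time zero, fitted to first-order decay. t1/2 = 0.693/k, and CLint derived from it. Verapamil and warfarin served as controls.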

In data set [6] the test system is Hepatocyte. In words: Metabolic stability in human hepatocytes assessed as compound remaining at 1 uM after 60 mins by LC-MS/MS analysis. The format is ADME, cell-based. Particulars: 2 h, in the assay text read “120 mins” for “60 mins”. Summed up: as §2
Data set [7] concerns Hepatocyte. In words: Drug metabolism in human hepatocytes assessed as dihydroxylated metabolite formation at 1 uM after 60 mins by LC-MS/MS analysis. Particulars: 1 h. In kind it is ADME, cell-based. The method in brief:
as §1

Data set [8] has as its system Plasmodium berghei. In words: Antimalarial activity against sporozoite stage of Plasmodium berghei infected in human Huh7 cells assessed as inhibition of parasite infection pre-incubated for 24 hrs followed by parasite infection measured after 48 hrs by bioluminescence assay. The format is functional, organism-based. Particulars: Huh-7.
For data set [9], the system named is Plasmodium berghei. The data set is described as follows: Antimalarial activity against Plasmodium berghei ANKA infected in C57Bl6 mouse assessed as reduction of parasitemia at 10 to 20 mg/kg/day, po administered for day 3 to 5 by Thompson test. The format is functional, organism-based. The method in brief: (§3)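 Modified Thompson test: C57Bl6 female mice inoculated intraperitoneally on day 0 with 1×10^6 P. berghei ANKA-infected erythrocytes; compound suspended in 0.5% hydroxyethylcellulose–0.1% Tween 80, given orally once daily on days 3, 4 and 5 post infection. Parasitemia by Giemsa-stained thin tail-blood smears on days 0, 3, 6, 10, 13, 17, 20, 24, 27, 31. Cure = survival without parasitemia to day 31.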

Data set [10] has as its system Plasmodium falciparum. In words: Antimalarial activity against chloroquine-susceptible Plasmodium falciparum D6 after 48 hrs by [3H]hypoxanthine incorporation assay. In kind it is functional, organism-based. Summed up: (§4)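 P. falciparum D6 (Sierra I/UNC clone), W2 (Indochina I clone), TM91C235 (South-East Asian clone) cultured with compound; growth inhibition by [3H]hypoxanthine incorporation (modified Desjardins/Milhous method). Chloroquine, mefloquine, artemisinin as positive controls. IC50 in nM; technical triplicates, curve fits R2 0.96–1.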

The nature of data set [11]: Half life in mouse hepatocytes at 1 uM by LC-MS/MS analysis. In kind it is ADME, cell-based, Hepatocyte. The method in brief: as §2
The test system of data set [12] is Plasmodium berghei. In words: Antimalarial activity against sporozoite stage of Plasmodium berghei ANKA infected in C57BL/6J mouse assessed as reduction in liver parasite load at 80 mg/kg/, po administered for 3 days measured after 48 hrs by luciferase reporter gene assay relative to control. In kind it is functional. The arrangement: scale not given: the % may be the effect or the level left. Summed up:
(§5)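 C57BL/6J mice dosed by oral gavage (DMSO in sunflower oil) on three consecutive days: 24 h before, at, and 24 h after intravenous infection with luciferase-expressing P. berghei sporozoites. Controls got vehicle. Liver parasite load measured by in vivo luminescence 46–48 h after infection, after subcutaneous luciferin, expressed as % of controls. Two independent experiments.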
In general terms: In a reporter assay the amount or activity of a reporter protein is the signal.

For data set [13], the system named is Plasmodium berghei. In words: Antimalarial activity against sporozoite stage of Plasmodium berghei infected in human Huh7 cells assessed as remaining parasite infection at 2 uM pre-incubated for 24 hrs followed by parasite infection measured after 48 hrs by bioluminescence assay. Particulars: Huh-7.
Data set [14] deals with Plasmodium falciparum. In words: Antimalarial activity against chloroquine-resistant Plasmodium falciparum W2 after 48 hrs by [3H]hypoxanthine incorporation assay. In kind it is functional, organism-based. Summed up:
as §4

Another data set has as its system HepG2. The data set is described as follows: Cytotoxicity against human HepG2 cells after 48 hrs by MTT assay. In kind it is cell-based. The following applies: HepG2, 48 h. A general note: Tetrazolium dyes change colour on reduction, which living cells bring about.
A short description of data set [15]: Half life in mouse liver microsomes at 1 uM by LC-MS/MS analysis. In kind it is ADME.
Data set [16] has as its system Hepatocyte. In words: Half life in human hepatocytes at 1 uM by LC-MS/MS analysis. In kind it is ADME, cell-based. The method in brief: as §2
Data set [17] can be described thus: Octanol-water partition coefficient, logP of the compound. The format is physicochemical.
In data set [18] the test system is Hepatocyte. In words: Drug metabolism in mouse hepatocytes assessed as dihydroxylated metabolite formation at 1 uM after 60 mins by LC-MS/MS analysis. The format is ADME, cell-based. Particulars: 1 h. Summed up: as §1
Data set [19] can be described thus: Intrinsic clearance in human hepatocytes assessed per 10^6 cells at 1 uM by LC-MS/MS analysis. The format is ADME, cell-based, Hepatocyte. The following applies: read-out: CLH. Summed up:
as §2

The nature of data set [20]: Inhibition of beta hematin formation measured as hemin equivalent after 18 hrs. The format is physicochemical. Summed up:
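Hemin (16 mM in DMSO) mixed with compound at 0.125–5 mol equiv to hemin, plus water and 8 M acetate buffer pH 5.2, 25% DMSO final. Incubated 18 h at 37 °C. Pellet washed with DMSO, dissolved in 0.1 M NaOH, absorbance read at 405 nm (corrected at 670 nm) against a hemin calibration.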

The subject of data set [21] is Plasmodium falciparum. In words: Antimalarial activity against mutidrug resistant Plasmodium falciparum TM91C235 after 48 hrs by [3H]hypoxanthine incorporation assay. The format is functional, organism-based. The method in brief:
as §4

A further data set deals with Mus musculus. The data set is described as follows: Toxicity in Plasmodium berghei ANKA infected C57Bl6 mouse at 160 mg/kg/day, po administered for 3 days measured 2 times a day for 31 days. In kind it is organism-based. The following applies: in vivo, 744 h.
Data set [22] has as its system Plasmodium berghei. The data set is described as follows: Antimalarial activity against Plasmodium berghei ANKA infected in C57Bl6 mouse at 40 mg/kg/day, po on days 3 to 5 by Thompson test. In kind it is functional.
Data set [23] concerns Plasmodium berghei. The data set is described as follows: Antimalarial activity against sporozoite stage of Plasmodium berghei ANKA infected in C57Bl/6J mouse assessed as reduction in liver parasite load at 50 mg/kg/, po administered for 3 days measured after 48 hrs by luciferase reporter gene assay relative to control. The format is functional. Also noted: scale not given: the % may be the effect or the level left. Summed up: as §5

For data set [24], the system named is Plasmodium berghei. In words: Antimalarial activity against Plasmodium berghei ANKA infected in C57Bl6 mouse at 80 mg/kg/day, po measured on day 3 to 5 by Thompson test. The format is functional.
The subject of data set [25] is Plasmodium berghei. In words: Antimalarial activity against Plasmodium berghei ANKA infected in po dosed C57Bl6 mouse administered on day 3 to 5 by Thompson test. In kind it is functional. Summed up: as §3
The subject of data set [26] is Hepatocyte. In words: Drug metabolism in mouse hepatocytes assessed as monohydroxylated metabolite formation at 1 uM after 60 mins by LC-MS/MS analysis. The format is ADME, cell-based. Particulars: 1 h. Summed up:
as §1

The test system of data set [27] is Plasmodium falciparum. The data set is described as follows: Antimalarial activity against 4th to 5th gametocyte stage of Plasmodium falciparum 3D7elo1-pfs16-CBG99 assessed as inhibition of gametocyte viability by luciferase reporter gene assay. The format is functional, organism-based. Summed up: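 Stage IV–V gametocytes of luciferase-expressing 3D7elo1-pfs16-CBG99 strain (CBG99 under pfs16 promoter); luciferase activity as viability read-out. Viability = 100×(treated−blank)/(untreated−blank), blank = 100 nM epoxomicin-treated sample. Epoxomicin and dihydroartemisinin as positive controls. IC50 from nonlinear regression of dose–response; mean of three experiments in duplicate.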

In data set [28] the test system is Plasmodium berghei. In words: Antimalarial activity against sporozoite stage of Plasmodium berghei ANKA infected in C57BL/6J mouse assessed as reduction in liver parasite load at 50 mg/kg/, po administered for 3 days measured after 48 hrs by qRT-PCR analysis relative to control. In kind it is functional. Also noted: scale not given: the % may be the effect or the level left. The method in brief:
(§6)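 C57BL/6J mice, five per group, infected iv with luciferase-expressing P. berghei ANKA sporozoites. Compound given by oral gavage in DMSO + sunflower oil 24 h before, at, and 24 h after infection; controls got vehicle. Liver load measured 48 h post-infection by qRT-PCR of P. berghei 18S rRNA normalised to mouse Hprt, as % of controls; mean of two independent experiments.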

Data set [29] has as its system Plasmodium berghei. In words: Antimalarial activity against sporozoite stage of Plasmodium berghei ANKA infected in C57BL/6J mouse assessed as reduction in liver parasite load at 100 mg/kg/, po administered for 3 days measured after 48 hrs by qRT-PCR analysis relative to control. In kind it is functional. The arrangement: scale not given: the % may be the effect or the level left. The method in brief:
as §6

Data set [30] is described as follows: Selectivity ratio of IC50 for IV to V gametocyte stage of Plasmodium falciparum 3D7elo1-pfs16-CBG99 to IC50 for sporozoite stage of Plasmodium berghei infected in human Huh7. The format is functional, Huh-7.
For data set [31], the system named is Plasmodium berghei. The data set is described as follows: Antimalarial activity against sporozoite stage of Plasmodium berghei infected in human Huh7 cells assessed as remaining parasite infection at 5 uM pre-incubated for 24 hrs followed by parasite infection measured after 48 hrs by bioluminescence assay. The following applies: Huh-7.

The source made the active and inactive calls. Some results are limits rather than exact numbers.

`CC(CCNCC12CC3CC(CC(C3)C1)C2)Nc1c(F)cnc2cc(Cl)ccc12` (stereo not given): the inhibition at 0.125 µM in the data set on Plasmodium berghei [1] was 38%. Also, the Drug metabolism entry in the data set with Hepatocyte [2], in the data set with Hepatocyte [7], with Hepatocyte [18] and in the data set on Hepatocyte [26] was “metabolite_detected” in each case. Moreover, the half-life at 1 µM in data set [3] amounted to 13 min; in [11], 79 min; in data set [15], 21 min. The MST with Plasmodium berghei [4] is 26.2 days; in the data set on Plasmodium berghei [22] it was 18.4 days; in the data set with Plasmodium berghei [24], more than 31 days. The hepatocyte CLint at 1 µM is 8.7 µL/min/1e6 cells in data set [5] and 8.9 µL/min/1e6 cells in [19]. Further, the Stability in the data set with Hepatocyte [6] was 32%. Further, the IC50 in the data set with Plasmodium berghei [8] was 310 nM; in the data set with Plasmodium falciparum [10], 135 nM; in the data set with Plasmodium falciparum [14] it was 238 nM; in the data set with HepG2, 3970 nM; in [20], 0.61 equiv; with Plasmodium falciparum [21], 197 nM. The outcome in the data set with Plasmodium berghei [9] was inactive. The Activity is 92% with Plasmodium berghei [12], “Non-toxic” with Mus musculus, 84% with Plasmodium berghei [23] and “Dose dependent effect” in the data set with Plasmodium berghei [25]. For the same compound, the % infection at 2 µM with Plasmodium berghei [13] turned out to be 13%. Moreover, the t1/2 in the data set on Hepatocyte [16] turned out to be 78 min. The compound further showed a logP in data set [17] of 3.25. Further, the MCD in the data set on Plasmodium berghei [25] was found to be 80 mg/kg/day.
As for `CCCNC(=O)CCC(C)[C@H]1CC[C@H]2[C@@H]3[C@H](OC(C)=O)C[C@@H]4CC5(CC[C@]4(C)[C@H]3C[C@H](OC(C)=O)[C@]12C)OOC1(CCCCC1)OO5` (stereo not given in full), the figures for the IC50 in the data set on Plasmodium berghei [8] and in the data set with Plasmodium falciparum [27] were 330 nM and 1160 nM, respectively. Moreover, the Activity is 60% with Plasmodium berghei [28] and 91% with Plasmodium berghei [29]. Further, in data set [30], the “Ratio IC50” value came out at 3.5. In addition, the % infection at 5 µM with Plasmodium berghei [31] is 0.55%.
